In article PMC5976253 (Journal of medicinal chemistry, 2018):
“Also recorded” adds a separate entry of the source. Blank lines part the entries; values can stand above or below the compound they belong to.

What was measured:
[1] = target: T1, rat UT-A1 (Rattus norvegicus, UniProt Q62668); type: cell-based
T1 sequence (Q62668 1-929): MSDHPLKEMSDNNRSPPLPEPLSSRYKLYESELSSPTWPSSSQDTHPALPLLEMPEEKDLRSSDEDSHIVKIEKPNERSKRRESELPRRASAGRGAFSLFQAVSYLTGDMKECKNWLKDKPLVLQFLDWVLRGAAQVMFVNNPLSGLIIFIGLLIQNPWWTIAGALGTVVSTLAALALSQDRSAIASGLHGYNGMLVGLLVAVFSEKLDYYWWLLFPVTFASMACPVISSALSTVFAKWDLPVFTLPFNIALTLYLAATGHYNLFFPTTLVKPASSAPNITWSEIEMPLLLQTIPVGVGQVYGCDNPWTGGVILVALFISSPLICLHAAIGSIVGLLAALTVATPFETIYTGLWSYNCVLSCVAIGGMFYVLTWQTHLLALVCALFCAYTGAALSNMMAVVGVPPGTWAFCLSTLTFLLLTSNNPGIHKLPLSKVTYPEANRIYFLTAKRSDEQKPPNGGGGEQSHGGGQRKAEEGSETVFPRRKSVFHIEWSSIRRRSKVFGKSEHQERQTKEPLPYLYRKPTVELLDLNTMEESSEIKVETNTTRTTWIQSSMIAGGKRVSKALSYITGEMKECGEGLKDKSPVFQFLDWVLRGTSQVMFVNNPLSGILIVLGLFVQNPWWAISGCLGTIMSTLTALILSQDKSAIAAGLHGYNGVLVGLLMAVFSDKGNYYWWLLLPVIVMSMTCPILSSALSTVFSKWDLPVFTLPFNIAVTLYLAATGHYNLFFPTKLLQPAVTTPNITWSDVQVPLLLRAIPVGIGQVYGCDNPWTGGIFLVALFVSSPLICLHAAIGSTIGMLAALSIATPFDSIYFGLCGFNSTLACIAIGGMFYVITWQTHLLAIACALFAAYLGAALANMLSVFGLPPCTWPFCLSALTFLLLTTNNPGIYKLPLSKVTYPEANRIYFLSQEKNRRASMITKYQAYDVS
Outline: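 MDCK cells co-expressing rat UT-A1, AQP1 and YFP were used, selecting a clone with bright YFP and relatively low AQP1. Urea transport was read by plate-reader fluorescence, referenced to DMSO (0%) and phloretin (100%). Concentration–inhibition data are mean ± SEM, n = 3. For reversibility, cells were preincubated with 0.5 µM compound and PBS-washed before assay. For kinetics, 0.5 µM was added at varied times before assay. Urea gradients were 200, 400 and 800 mM.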

[2] = target: T2, rat UT-B (Rattus norvegicus, UniProt P97689); experiment: UT-B inhibition, erythrocyte lysis assay; type: cell-based
T2 sequence (P97689 1-384): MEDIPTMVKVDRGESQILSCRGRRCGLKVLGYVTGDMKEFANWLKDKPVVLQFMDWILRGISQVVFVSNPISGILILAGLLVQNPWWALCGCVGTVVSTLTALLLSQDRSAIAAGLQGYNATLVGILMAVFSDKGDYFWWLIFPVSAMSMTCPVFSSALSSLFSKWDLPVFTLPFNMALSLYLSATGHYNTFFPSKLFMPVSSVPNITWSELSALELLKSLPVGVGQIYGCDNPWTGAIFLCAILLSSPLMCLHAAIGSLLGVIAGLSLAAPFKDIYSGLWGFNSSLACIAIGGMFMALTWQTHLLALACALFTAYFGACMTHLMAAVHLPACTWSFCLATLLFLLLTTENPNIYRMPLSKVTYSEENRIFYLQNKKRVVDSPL
Outline: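 Rat whole blood was diluted to ~1.5% hematocrit in PBS with 1.25 M acetamide and 5 mM glucose, then incubated 15 min with test compound. Suspension was added rapidly to wells and mixed vigorously, and lysis was read as absorbance at 710 nm. Controls were isosmolar buffer (nonlysed) and 0.7 mM phloretin (lysed), with % lysis normalized between them; mean ± SEM, n = 3.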

[3] = test system: rats; experiment: Diuretic studies in rats; type: in vivo; conditions: rat, 4 mg/kg intravenous, compared with pretreatment
Outline: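 Male Wistar rats (250–300 g), acclimated individually in metabolic cages for 3 days (6 h/day), with food and water ad libitum. Spontaneously voided urine was collected for 3 h. Test compound or vehicle was then given IV via catheter at 4 mg/kg in saline with 20% dimethylacetamide and 1.28 mg/mL NaOH, and urine was collected for a further 3 h. Read-outs were volume and freezing-point osmolality; mean ± SEM, n = 4; paired t-test versus −3 to 0 h.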

[4] = Rat pharmacokinetics; type: in vivo; conditions: 4 mg/kg intravenous
Outline: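 Tail-vein blood was taken at 15, 30, 60, 120 and 180 min, serum separated, and urine collected in metabolic cages for 3 h; samples were stored at −20 °C. LC/MS (ESI positive) quantified compound against standards spiked into control rat urine and plasma.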

SMILES: CCCc1nnc2c(Oc3ccc(NS(=O)(=O)c4cc(Cl)ccc4OC)cc3)nc3ccccc3n12 [8ay]
Reversibility of UT-A1 inhibition ([1]; 0.5 µM for 15 min followed by washing): fully reversed
half-time for UT-A1 inhibition ([1]; after addition of 0.5 µM compound): ~ 2 min
IC50 for UT-A1 at different urea concentration gradients (inhibition mechanism) ([1]; urea 200, 400 and 800 mM): similar

SMILES: CCCc1nnc2c(Oc3ccc(NS(=O)(=O)c4cc(Cl)ccc4OC)cc3)nc3cc(F)c(F)cc3n12 [8bl]
3 h urine volume [3]: marked diuresis; also recorded: significantly increased
urine osmolality [3]: reduced urinary osmolality
serum concentration ([4]; for 3 h): greater than 2 µM
urine concentration ([4]; urine collected for 3 h): 6 to 8 µM

SMILES: COc1ccc(-c2cccc(-c3ccn(Cc4csc(C)n4)n3)c2)nn1 [compound 2]
UT-B inhibition (in words) [2]: little UT-B inhibition

SMILES: COC(=O)c1sc2nc3c(cc2c1N)CN(Cc1ccccc1)CC3 [compound 4]
UT-A1 inhibition (in words) [1]: low potency

SMILES: O=C(Nc1ccon1)c1cc(-c2ccccc2)nc2ccccc12 [compound 3]
UT-B inhibition (in words) [2]: little UT-B inhibition

SMILES: CC(=O)Nc1ccc(-c2noc(C3CCCN(C(=O)c4ccccc4F)C3)n2)cc1 (stereo not shown) [compound 1]
UT-B inhibition (in words) [2]: little UT-B inhibition

Next, values leading:

UT-B inhibition (in words) [2]: modest activity
SMILES: COc1ccc(Cl)cc1S(=O)(=O)Nc1ccc(Oc2nc3ccccc3n3cnnc23)cc1 [8aa, N-(4-([1,2,4]Triazolo[4,3-a]quinoxalin-4-yloxy)-phenyl)-5-chloro-2-methoxybenzenesulfonamide]

UT-A1 inhibition (in words) [1]: inactive
SMILES: COc1ccc(Cl)c(S(=O)(=O)Nc2ccc(Oc3nc4ccccc4n4cnnc34)cc2)c1 [8ag]

UT-A1 inhibition (in words) [1]: inactive
SMILES: COc1ccc(Cl)c(S(=O)(=O)Nc2ccc(Nc3nc4ccccc4n4cnnc34)cc2)c1 [8am]

UT-A1 inhibition (in words) [1]: inactive
SMILES: COc1ccc(Cl)cc1S(=O)(=O)Nc1ccc(Oc2nc3cc(Cl)c(Cl)cc3n3cnnc23)cc1 [8bi]

UT-A1 inhibition (in words) [1]: inactive
SMILES: COc1ccc(Cl)cc1S(=O)(=O)Nc1ccc(Oc2nc3ccccc3n3c(C)nnc23)cc1 [8an]
